The values below come from ChEMBL document CHEMBL1129059, “Antitumor properties of some 2-[(dimethylamino)methyl]phenylgold(III) complexes” (J Med Chem, 1996).

For data set [1], the system named is A2780. The experiment in a line: Compound was tested for in vitro growth inhibition of Ovarian carcinoma cell line panel A2780. Type of data set: functional, cell-based, Homo sapiens. The method, boiled down: (§1)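 Ovarian lines grown as monolayers in DMEM with 10% FBS, insulin, hydrocortisone and L-glutamine under 6% CO2. Cells were seeded at 3–5 × 10³/well and left to attach overnight. Compounds were freshly dissolved in DMA or water and applied for 96 h in quadruplicate wells. Growth was measured by SRB and reported as IC50.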

In data set [2] the test system is A2780. Put plainly: Compound was tested for in vitro growth inhibition of Ovarian carcinoma cell line panel A2780-R. Format: functional, cell-based, Homo sapiens. The method, boiled down: as §1
Data set [3] in a line: Solubility at 25 degrees Celsius in 1-Octanol. Type of data set: physicochemical. In outline:
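A sample was tumbled in 1-octanol at 25 °C for 24 h and filtered. An aliquot was evaporated and the residue taken up in dilute aqua regia. Gold content was determined as for the aqueous samples, with indium as internal standard.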

Data set [4] relates to CH1. The experiment in a line: Compound was tested for in vitro growth inhibition of Ovarian carcinoma cell line panel CH1-R. Type of data set: functional, cell-based. The method, boiled down: as §1
Data set [5] has as its system CH1. Put plainly: Compound was tested for in vitro growth inhibition of Ovarian carcinoma cell line panel CH1. Format: functional, cell-based. The method, boiled down:
as §1

A further data set deals with HT-29. Put plainly: Compound was tested for in vitro growth inhibition of primary panel tumor cell line HT-29/219. Format: functional, cell-based, Homo sapiens. The method, boiled down: (§2)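 Primary-panel lines kept in L15, RPMI 1640 plus pyruvate, or MEM, each with 10% FBS. Cells were seeded at 5×10^4–10^5 cells/mL, preincubated 24 h, then exposed 4 h to 0–200 μg/mL from a 2 mg/mL stock in 10% DMA/PBS. After washout and 72 h further growth, cells were read by SRB. IC50 was the concentration giving 50% survival versus untreated controls.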

Another data set has as its system HX62 cell line. The experiment in a line: Compound was tested for in vitro growth inhibition of Ovarian carcinoma cell line panel HX62. Format: functional, cell-based, Homo sapiens. In outline: as §1
For data set [6], the system named is SK-OV-3. The experiment in a line: Compound was tested for in vitro growth inhibition of primary panel tumor cell lines SK-OV-3. Type of data set: functional, cell-based, Homo sapiens. The method, boiled down:
as §2

For data set [7], the system named is SW-620. The experiment in a line: Compound was tested for in vitro growth inhibition of primary panel tumor cell lines SW620. Format: functional, cell-based, Homo sapiens. In outline: as §2
The next data set relates to SW 1116. The experiment in a line: Compound was tested for in vitro growth inhibition of primary panel tumor cell line SW1116. Type of data set: functional, cell-based, Homo sapiens. In outline:
as §2

In data set [8] the test system is SK-OV-3. The experiment in a line: Compound was tested for in vitro growth inhibition of Ovarian carcinoma cell line panel SK-OV-3. Type of data set: functional, cell-based, Homo sapiens. In outline:
as §1

The subject of the next data set is ZR-75-1. Put plainly: Compound was tested for in vitro growth inhibition of primary panel tumor cell line ZR-75-1. Type of data set: functional, cell-based, Homo sapiens. The method, boiled down: as §2
The test system of another data set is HT-1376. Put plainly: Compound was tested for in vitro growth inhibition of primary panel tumor cell line HT1376. Type of data set: functional, cell-based, Homo sapiens. The method, boiled down: as §2
Data set [9] in a line: Solubility at 25 degrees Celsius in water. Type of data set: physicochemical. The conditions noted are these: buffer. The method, boiled down: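 5–10 mg sample was tumbled in 5.0 mL water at 25 °C for 24 h and filtered. The solution was diluted as needed and gold was quantified with 1 ppm indium as internal standard.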
The test system of data set [10] is SK-OV-3. Put plainly: Compound was tested for in vitro growth inhibition of primary panel tumor cell line SK-OV-3. Type of data set: functional, cell-based, Homo sapiens. In outline: as §2
For data set [11], the system named is SW-620. The experiment in a line: Compound was tested for in vitro growth inhibition of primary panel tumor cell line SW620. Type of data set: functional, cell-based, Homo sapiens. In outline:
as §2

Data set [12] is described as follows: Range is evaluated. (Highest IC50/Lowest IC50). Format: functional.
Data set [13] has as its system Mus musculus. The experiment in a line: Compound was evaluated for antitumor activity (RTV) in HT1376 carcinoma Xenograft, at a dosage 4.5 mg/kg on day 21. Type of data set: functional, organism-based. The arrangement: dose 4.5 mg/kg. In outline: (§3)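 HT1376 tumor fragments implanted subcutaneously in nude mice flanks; mice with established palpable tumors randomized into groups of 6 (controls 10). Compounds given intraperitoneally as suspensions in 0.5% carboxymethylcellulose in 0.9% saline, on days 0, 7, 14 and 21. Tumor dimensions on days 0, 7, 14, 21, 28. RTV = 100(mean tumor volume at assessment)/(mean start volume).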

Data set [14] has as its system Mus musculus. The experiment in a line: Compound was evaluated for antitumor activity (RTV) in HT1376 carcinoma Xenograft, at a dosage 4.5 mg/kg on day 28. Type of data set: functional, organism-based. The arrangement: dose 4.5 mg/kg. The method, boiled down:
as §3

The subject of data set [15] is Mus musculus. Put plainly: Compound was evaluated for antitumor activity (RTV) in HT1376 carcinoma Xenograft, at a dosage 4.5 mg/kg on day 7. Also noted: dose 4.5 mg/kg. Type of data set: functional, organism-based. In outline:
as §3

The subject of data set [16] is Mus musculus. The experiment in a line: Compound was evaluated for antitumor activity (RTV) in HT1376 carcinoma Xenograft, at a dosage 4.5 mg/kgon day 13. Type of data set: functional, organism-based. Also noted: dose 4.5 mg/kg.
Data set [17] has as its system Mus musculus. Put plainly: Compound was evaluated for antitumor activity (T/C) in HT1376 carcinoma Xenograft, at a dosage 4.5 mg/kg on day 13. Format: functional, organism-based. The arrangement: dose 4.5 mg/kg. In outline: (§4)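 Nude mice carrying subcutaneous flank HT1376 fragments; treatment began once tumors were established and palpable, randomized into groups of 6 treated and 10 control mice. Dosing was ip as a suspension in 0.5% carboxymethylcellulose in 0.9% saline on days 0, 7, 14 and 21, at the MTD and two 2-fold dilutions. Tumors were measured on days 0-28. RTV = 100(mean volume at assessment)/(mean start volume); T/C = treated RTV/control RTV.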

The subject of data set [18] is Mus musculus. The experiment in a line: Compound was evaluated for antitumor activity (T/C) in HT1376 carcinoma Xenograft, at a dosage 4.5 mg/kg on day 21. Also noted: dose 4.5 mg/kg. Type of data set: functional, organism-based. The method, boiled down: as §4
Data set [19] concerns Mus musculus. The experiment in a line: Compound was evaluated for antitumor activity (T/C) in HT1376 carcinoma Xenograft, at a dosage 4.5 mg/kg on day 28. Type of data set: functional, organism-based. Also noted: dose 4.5 mg/kg. The method, boiled down: as §4
Data set [20] has as its system Mus musculus. Put plainly: Compound was evaluated for antitumor activity (T/C) in HT1376 carcinoma Xenograft, at a dosage 4.5 mg/kg on day 7. Also noted: dose 4.5 mg/kg. Format: functional, organism-based. The method, boiled down:
as §4

Data set [21] relates to SK-OV-3. The experiment in a line: Compound was tested for in vitro growth inhibition of Ovarian carcinoma cell line panelSK-OV-3. Type of data set: functional, cell-based, Homo sapiens. In outline:
as §1

“And” between values parts separate entries of the source, which are not always exact repeats. Identical values can stand only once. Bounds are passed on as bounds.

Turning to “Acetato[2-(dimethylamino)methyl]phenyl-C,N]gold-(III)”, the half-maximal inhibitory concentration (IC50) worked out at 3.5 µM with A2780 [1]; 35 µM in the data set with A2780 [2]; 12 µM in the data set on CH1 [4]; 11 µM in the data set with CH1 [5]; 67 µM with HT-29; 34 µM with HX62 cell line. Further, the IC50 in the data set with SK-OV-3 [6] worked out at 13 µM; in the data set on SW-620 [7], 281 µM; in the data set with SW 1116, 238 µM; with SK-OV-3 [8] it was 107 µM; in the data set with ZR-75-1 it was 45 µM; with HT-1376 it was 13 µM. Besides, the Solubility in data set [3] was above 5280 µM; in [9], above 5230 µM.
Take “Bis(thiocyanato)[2-(dimethylamino)methyl]phenyl-C,N]gold-(III) [listing 1 of 2 here]”: the IC50 was determined as 2 µM in the data set on A2780 [1]; 26 µM in the data set with A2780 [2]; 11 µM in the data set with CH1 [4]; 10 µM in the data set on CH1 [5]; 25 µM in the data set with HT-29; 31 µM with HX62 cell line. Further, the 50% inhibitory concentration (IC50) is 20 µM with SK-OV-3 [10]; 47 µM in the data set with SW 1116; 39 µM in the data set on SK-OV-3 [8]; 34 µM with ZR-75-1; 6.7 µM in the data set with HT-1376; 51 µM with SW-620 [11]. For the same substance, the Solubility in [3] stood at 780 µM; in [9], 130 µM.
For “Bis(thiocyanato)[2-(dimethylamino)methyl]phenyl-C,N]gold-(III) [listing 2 of 2 here]”, the Range in data set [12] was 7.6 and 19.5.
On to CISPLATIN, for which the RTV in the data set with Mus musculus [13] turned out to be 544; in the data set on Mus musculus [14], 1050; in the data set with Mus musculus [15], 245; in the data set with Mus musculus [16], 364. In addition, the T/C in the data set on Mus musculus [17] came to 0.72; in the data set with Mus musculus [18] it was 0.61; with Mus musculus [19], 0.73; in the data set on Mus musculus [20] it was 0.88.
In the case of “Dichloro[2-(dimethylamino)methyl]phenyl-C,N]gold-(III)”, the half-inhibitory concentration (IC50) in the data set on A2780 [1] turned out to be 8.2 µM; in the data set with A2780 [2], 47 µM; with CH1 [4] it was 22 µM; with CH1 [5], 13 µM; in the data set on HT-29, 55 µM; in the data set with HX62 cell line it was 57 µM. The 50% inhibitory concentration (IC50) with SK-OV-3 [21] was determined as 109 µM; with SK-OV-3 [6], 45 µM; in the data set on SW-620 [7], 124 µM; with SW 1116, 119 µM; in the data set on ZR-75-1 it was 27 µM; in the data set on HT-1376, 30 µM. Further, the Solubility was determined as 920 µM in data set [3] and 250 µM in data set [9].

One may read the IC50 as the point on the concentration scale where inhibition reaches its midpoint. A higher IC50 goes with weaker potency in that assay. As usually defined, the Solubility is the concentration that dissolves in the medium under given conditions. Higher therefore signals much dissolved substance.
